# In the library only some 2.1% were active in any assay of this set; here they are far more common.
# EWS-Fli inh: EWS/Fli-driven NR0B1 reporter inhibitors, primary screen, A673 cells, NR0B1 luciferase, luminescence, MLPCN library; viability-normalised; inhibition, % at 12.6 µM; actives 0.67% (n = 350,000); AID 651661, 2012;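 active means mean inhibition of at least 50% after viability correction, with every replicate also passing that limit; inconclusive means mean reaches 50% but only one of two replicates passes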;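 further: firefly luciferase signal divided by Alamar Blue viability fluorescence both relative to DMSO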
# PAX8 inh HTS: inhibitors of PAX8-driven TPO luciferase reporter, primary screen, RMG-I cells, single concentration. SteadyGlo, 24 h. AID 652154, 2013. actives 1.2% (n = 360,000). inhibition, % at 12.6 µM;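 active means mean replicate inhibition at least 60% with every replicate also reaching 60%; inconclusive means only one of the two criteria is met; inactive means mean below 60% and not all replicates reaching 60%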;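 further: luciferase light reporting Pax8 driven TPO promoter activity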
# aSyn UTR inh: MLPCN primary screen, SNCA 5' untranslated region. alpha-synuclein 5'UTR reporter, inhibitor activity. inhibition, % (tested at 7.5 µM). actives 0.82% (n = 300,000); in the data active means inhibition above about 60%; inconclusive means no clear call, values can overlap the other calls;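 further: H4 neuroglioblastoma cells stably carrying SNCA 5'UTR luciferase fusion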
# FN deposition inh: inhibitors of fibronectin matrix deposition, primary screen, AH1F cells, Alexa488-fibronectin fluorescence, plate reader; AID 743247, 2014; AH1F fibroblasts, overnight; actives 0.086% (n = 350,000); inhibition, % at 12.6 µM;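 active means mean inhibition across replicates of 30% or more, regardless of how many single replicates reach that level; inconclusive means mean under 30% yet at least half of replicates reach 30%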
#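 Material: AH1F fibroblasts assembling fluorescent fibronectin matrix; amount: 10000 AH1F cells/well; medium: DMEM, 2% serum; reagent: Alexa488-fibronectin, 24 nM final in well; dosing: single compound dose, delivered by pin transfer; incubation: 1 h adhesion, overnight exposure; detection: fluorescence after three HBSS washes, excitation 485 nm, emission 525 nm; measure: fibronectin deposition inhibition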
# Shn3 inh set2: reduction of Shn3 3'UTR firefly luciferase signal, primary screen, Schnurri-3 inhibitor project, cell-based, Clone20 osteoblasts, set 2; Clone20 osteoblast Shn3 3'UTR firefly luciferase, 24 h; inhibition, % at 12.5 µM; actives 0.52% (n = 360,000); AID 588674, 2011;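 active means mean inhibition of at least 75% with every replicate also reaching 75%; inconclusive means mean inhibition at least 75% but some replicate below; inactive means mean inhibition below 75%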
# EBV LMP1 NFkB: EBV LMP1-driven NF-kappaB luciferase reporter inhibitors, primary screen, cell-based, luminescence, single point | LMP1-induced NF-kappaB luciferase reporter cells | inhibition, % at 12.5 µM | actives 0.69% (n = 350,000) | AID 504558, 2011; in the data active means inhibition above about 41%; inconclusive means no clear call, values can overlap the other calls
# Numbers stand for hits; . = inactive; ? = inconclusive; / = not tested or not shown.
SMILES,EWS-Fli inh,PAX8 inh HTS,aSyn UTR inh,FN deposition inh,Shn3 inh set2,EBV LMP1 NFkB
COc1cc2c(cc1OC)[C@@H]1C(=O)c3ccc4c(c3O[C@@H]1CO2)C[C@H](C(C)C)O4,.,.,.,.,.,.
CC=Cc1ccc2n(c1=O)C[C@H]1[C@H](CO)[C@@H](C(=O)OC)[C@@H]2N1C(=O)CC (mixture of isomers),.,/,/,/,/,/
Cc1cccc(C)c1-n1nnnc1C(CCc1ccccc1)N1CCC(n2c(=O)[nH]c3ccccc32)CC1 (stereo unspecified),.,.,/,.,.,/
CC=Cc1ccc2n(c1=O)C[C@@H]1[C@@H](CO)[C@H](C(=O)OC)[C@H]2N1C(=O)CC1CC1 (mixture of isomers),.,.,/,/,/,/
CC1=CC2OC3CC4OC(=O)C=CC=CC(=O)OCCC(C)C(O)C(=O)OCC2(CC1O)C4(C)C31CO1 (stereo unspecified),/,/,/,/,89.3,84.6
CC(O)C1C=CC=CC(=O)OC2CC3OC4C5OC5(C)CCC4(COC(=O)C4OC4(C)C(O)CO1)C2(C)C31CO1 (stereo unspecified),.,103.2,/,.,92.5,84.3
CCN1[C@@H]2c3ccc(-c4ccc(OC)cc4)c(=O)n3C[C@H]1[C@H](CO)[C@H]2C(=O)OC,.,/,/,/,/,/
COC(=O)C1=C(c2ccc(OCc3ccccc3)cc2)C[C@@H]2CC[C@H]1N2C(=O)NCCc1ccc(F)cc1,.,.,/,.,.,.
CC(=O)OC1C(=O)OCC23CCC4(C)OC4C2OC2CC(OC(=O)C=CC=CC(=O)OCCC1C)C3(C)C21CO1 (stereo unspecified),.,103.2,/,.,93.7,80.7
COC(=O)C1=C(c2ccc(OCc3ccccc3)cc2)C[C@@H]2CC[C@H]1N2C(=O)NCCCCc1ccccc1,.,61.7,/,.,.,.
COc1ccc(OC(=O)N(C)C[C@@H]2OCc3ccccc3-c3c(n(C)c4ccccc34)C(=O)N([C@@H](C)CO)C[C@H]2C)cc1,.,.,/,.,/,/
CCC(C)NC(=O)CCC(=O)OC1O[C@H]2OC3(C)CC[C@H]4[C@H](C)CCC(C1C)C24OO3 (stereo partly specified),.,.,.,.,.,.
N#Cc1cccc(-c2ccc([C@H]3[C@H](CO)N4CCCCN(C(=O)Cc5cccnc5)C[C@@H]34)cc2)c1,.,.,/,/,/,/
COC(=O)c1nc(-c2ccc3c(n2)C(=O)C(N)=C(OC)C3=O)c(N)c(-c2ccc(OC)c(OC)c2O)c1C,.,.,97.2,.,.,.
COCC(=O)N1[C@@H]2c3ccc(C4=CCCC4)c(=O)n3C[C@H]1[C@H](CO)[C@H]2C(=O)OC,.,.,/,/,/,/
COC(=O)C1=C(c2ccc(F)cc2OCc2ccccc2)C[C@@H]2CC[C@H]1N2C(=O)NC(C)C,.,.,/,.,.,49.4
CCC(c1nnnn1-c1ccc(OC)cc1)N1CCC(n2c(=O)[nH]c3ccccc32)CC1 (stereo unspecified),.,.,/,/,.,/
CCCN1[C@@H]2Cn3c(ccc(-c4cccc(C(=O)N(C)C)c4)c3=O)[C@H]1[C@@H](C(=O)OC)[C@@H]2CO,.,.,/,/,/,/
COc1cc2c(cc1OC)C1C(=O)c3ccc4c(c3OC1CO2)CC(C(C)C)O4 (stereo unspecified),.,.,/,.,85.1,.
CC1=CC2OC3CC4OC(=O)C=CC=CC(C(C)O)OCC(O)C(C)CC(=O)OCC2(CC1O)C4(C)C31CO1 (stereo unspecified),51.1,/,/,.,93.5,83.6
CCN(CC)c1ccc(C=C2C(=O)N(C)C(=S)N(C)C2=O)o1,.,77.7,.,.,.,.
CCC(C)C(NC(=O)CCCNC(=O)CCC(=O)OC1O[C@H]2OC3(C)CC[C@H]4[C@H](C)CCC(C1C)C24OO3)C(=O)O (stereo partly specified),.,74.4,.,.,86.6,.
CCN1[C@@H]2Cn3c(ccc(-c4cccc(OC)c4)c3=O)[C@H]1[C@@H](C(=O)OC)[C@@H]2CO,.,.,/,/,/,/
CC(C)NC(=O)N1CC2C(c3ccccc3)C(C1)N2C (stereo unspecified),/,/,/,.,/,/
O=c1[nH]c2ccccc2n1C1CCN(C(c2ccnc3ccccc23)c2nnnn2-c2ccc3c(c2)OCCO3)CC1 (stereo unspecified),.,76.5,/,.,.,/
SMILES,EWS-Fli inh,PAX8 inh HTS,aSyn UTR inh,FN deposition inh,Shn3 inh set2,EBV LMP1 NFkB
COc1c2c(cc3c1OCO3)CCN(C)C2,.,.,/,.,.,79.0
O=C(c1ccc(Cl)cc1)C1CCCN(Cc2cccc3cccnc23)C1 (stereo unspecified),.,.,.,/,.,.
CC(=O)c1c(C)n(C2CCCCC2)c2ccc(O)cc12,.,.,.,.,.,70.5
O=C(c1ccc(Cl)cc1)C1CCCN(Cc2cccc3ncccc23)C1 (stereo unspecified),.,.,.,.,85.5,.
O=c1[nH]c2ccccc2n1C1CCN(C(CCc2ccccc2)c2nnnn2-c2ccc3c(c2)OCCO3)CC1 (stereo unspecified),.,106.4,/,.,.,/
O=C(O)[C@@H]1[C@@H](CO)[C@@H]2Cn3c(ccc(C4=CCCCC4)c3=O)[C@H]1N2CCc1ccccc1,.,/,/,/,/,/
COC(=O)[C@@H]1[C@@H](CO)[C@@H]2Cn3c(ccc(-c4cccc(F)c4)c3=O)[C@H]1N2C(=O)CC1CC1,.,/,/,/,/,/
COc1cccc(OC)c1C1=NCC(=O)Nc2c1oc1ccc(Br)cc21,.,75.9,?,.,.,.
O=C1NC(=O)[C@]2(Cc3ccccc3N3CCN(c4ccccc4)CC32)C(=O)N1c1ccccc1 (stereo partly specified),/,/,.,31.3,.,.
CC(=O)N1[C@@H]2c3ccc(-c4cccc(C(=O)N(C)C)c4)c(=O)n3C[C@H]1[C@H](CO)[C@H]2C(=O)O,.,/,/,/,/,/
CC(C)[C@H]1C(=O)O[C@H](C(C)C)C(=O)N(C)[C@@H](C(C)C)C(=O)O[C@H](C(C)C)C(=O)N(C)[C@@H](C(C)C)C(=O)O[C@H](C(C)C)C(=O)N1C,/,/,85.7,/,89.8,56.3
COC(=O)[C@@H]1[C@@H](CO)[C@@H]2Cn3c(ccc(-c4ccccc4)c3=O)[C@H]1N2CC1CC1,.,/,/,/,/,/
COC(=O)[C@@H]1[C@@H](CO)[C@@H]2Cn3c(ccc(-c4ccccc4OC)c3=O)[C@H]1N2Cc1ccccc1,.,/,/,/,/,/
CC(=NNC(=S)N1CC2CCC(CC2)C1)c1nccs1,.,.,/,.,93.0,72.8
COC(=O)[C@H]1[C@H](CO)[C@H]2Cn3c(ccc(-c4ccncc4)c3=O)[C@@H]1N2S(=O)(=O)c1ccccc1F,.,.,/,/,/,/

# High-throughput results (PubChem BioAssay)
